Data published in ChEMBL document CHEMBL3102739, “Synthesis and antiproliferative activity of conformationally restricted 1,2,3-triazole analogues of combretastatins in the sea urchin embryo model and against human cancer cell lines” (Bioorg Med Chem, 2014).
Activity calls are given as the source filed them.

Experiments:
[1] = Cytotoxicity against human SH-SY5Y cells assessed as cell viability after 48 hrs; type: functional, cell-based
[2] = test system: Paracentrotus lividus; experiment: Antimitotic activity against sea urchin embryo free-swimming blastula model assessed as embryo spinning compound treated at 8 to 10 hrs post-fertilization measured after 0.25 to 20 hrs; type: functional, Blastula stage
[3] = test system: Paracentrotus lividus; experiment: Antimitotic activity against sea urchin embryo model assessed as cleavage arrest of fertilized egg compound treated at 8 to 20 mins post-fertilization and 45 to 55 mins prior to first mitotic cycle completion measured 2.5 to 5.5 hrs post-fertilization; type: functional
How it was run: (§1)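 Fertilized eggs are exposed 8–20 min after fertilization to 2-fold decreasing concentrations. Stocks are 10 mM in DMSO, then diluted 10-fold in 95% EtOH; final DMSO is at most 0.05% and EtOH at most 1%. Embryos are kept as a monolayer, up to 2000 embryos/mL, in filtered seawater at room temperature. The value is the threshold concentration giving cleavage alteration, embryo death before hatching or full mitotic arrest. Duplicates were run.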

[4] = test system: Paracentrotus lividus; experiment: Antimitotic activity against sea urchin embryo model assessed as cleavage alteration of fertilized egg compound treated at 8 to 20 mins post-fertilization and 45 to 55 mins prior to first mitotic cycle completion measured 2.5 to 5.5 hrs post-fertilization; type: functional; how it was run: as §1
[5] = Cytotoxicity against human Jurkat/A4 cells assessed as cell death at 1 uM after 48 hrs by trypan blue exclusion assay relative to control; type: functional
How it was run: (§2)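 Compound added to exponentially growing Jurkat or Jurkat/A4 cells in RPMI-1640 with 10% FCS at 37 °C. Viable cells counted directly by trypan blue exclusion after 48 h. EC50 taken by linear interpolation of survival data. Mean±SD from three independent experiments.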

[6] = test system: Jurkat; experiment: Cytotoxicity against human Jurkat cells assessed as cell viability after 48 hrs by trypan blue exclusion assay; type: functional, cell-based; how it was run: as §2
[7] = Cytotoxicity against human MES-SA/Dx5 cells after 72 hrs by MTS assay; type: functional, cell-based; conditions: MES-SA/Dx5, 72 h
[8] = Cytotoxicity against human MES-SA cells after 72 hrs by MTS assay; type: functional, cell-based
[9] = Cytotoxicity against multidrug-resistant human HL60/TX1000 cells after 72 hrs by MTS assay; type: functional, cell-based; conditions: HL60/TX1000, 72 h
[10] = test system: HL-60; experiment: Cytotoxicity against human HL60 cells after 72 hrs by MTS assay; type: functional, cell-based; conditions: HL-60, 72 h
[11] = Induction of apoptosis in human Jurkat/A4 cells assessed as PARP-1 cleavage at 300 nM after 48 hrs by FITC-conjugated flow cytometric analysis (reference value: 0.9%); type: functional
[12] = test system: Jurkat; experiment: Induction of apoptosis in human Jurkat cells assessed as PARP-1 cleavage at 30 nM after 48 hrs by FITC-conjugated flow cytometric analysis (reference value: 3.5%); type: functional
[13] = Induction of apoptosis in human Jurkat/A4 cells assessed as active caspase 3 expression at 300 nM after 48 hrs by FITC-conjugated flow cytometric analysis (reference value: 1.1%); type: functional
[14] = Induction of apoptosis in human Jurkat/A4 cells assessed as active caspase 3 expression at 300 nM after 24 hrs by FITC-conjugated flow cytometric analysis (reference value: 1.1%); type: functional
[15] = test system: Jurkat; experiment: Induction of apoptosis in human Jurkat cells assessed as active caspase 3 expression at 30 nM after 48 hrs by FITC-conjugated flow cytometric analysis (reference value: 3.3%); type: functional
[16] = test system: Jurkat; experiment: Induction of apoptosis in human Jurkat cells assessed as active caspase 3 expression at 30 nM after 24 hrs by FITC-conjugated flow cytometric analysis (reference value: 3.3%); type: functional
[17] = test system: Jurkat; experiment: Induction of apoptosis in human Jurkat cells assessed as active caspase 3 expression at 30 nM by FITC-conjugated flow cytometric analysis; type: functional, cell-based; conditions: TDE = time-dependent effect
[18] = test system: Jurkat/A4; experiment: Induction of apoptosis in human Jurkat/A4 cells assessed as Bcl-2 expression at 300 nM after 24 to 48 hrs Western blotting analysis; type: functional, cell-based
How it was run: (§3)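 Cells in RPMI-1640 with 10% FCS at 37 °C, 5% CO2, were treated for 24 or 48 h, then washed in cold PBS. They were lysed 30 min at 4 °C in 20 mM Tris-HCl pH 7.4, 1% Triton X-100, 150 mM NaCl and protease inhibitors. Equal protein was run on 12% SDS-PAGE and blotted to PVDF, with 5% milk block. Primary MoAb 2 h RT, HRP anti-mouse 60 min, ECL; β-actin loading control.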

[19] = test system: Jurkat; experiment: Induction of apoptosis in human Jurkat cells assessed as Bcl-2 expression at 30 nM after 24 to 48 hrs Western blotting analysis; type: functional, cell-based; how it was run: as §3
[20] = test system: Jurkat/A4; experiment: Induction of apoptosis in human Jurkat/A4 cells assessed as reduction of XIAP expression at 300 nM after 24 hrs Western blotting analysis; type: functional, cell-based; how it was run: as §3
[21] = test system: Jurkat; experiment: Induction of apoptosis in human Jurkat cells assessed as reduction of XIAP expression at 30 nM after 24 hrs Western blotting analysis; type: functional, cell-based; how it was run: as §3
[22] = test system: Jurkat/A4; experiment: Induction of apoptosis in human Jurkat/A4 cells assessed as caspase 2 activation at 300 nM after 24 to 48 hrs by Western blotting analysis; type: functional, cell-based; how it was run: as §3
[23] = test system: Jurkat/A4; experiment: Induction of apoptosis in human Jurkat/A4 cells assessed as caspase 9 activation at 300 nM after 24 to 48 hrs by Western blotting analysis; type: functional, cell-based; how it was run: as §3
[24] = test system: Jurkat; experiment: Induction of apoptosis in human Jurkat cells assessed as caspase 2 activation at 30 nM after 24 to 48 hrs by Western blotting analysis; type: functional, cell-based; how it was run: as §3
[25] = test system: Jurkat; experiment: Induction of apoptosis in human Jurkat cells assessed as caspase 9 activation at 30 nM after 48 hrs by Western blotting analysis; type: functional, cell-based; how it was run: as §3
[26] = Cell cycle arrest in human Jurkat/A4 cells assessed as accumulation at sub-G1 phase at 300 nM after 48 hrs by propidium iodide staining-based flow cytometric analysis (reference value: 17.1%); type: functional
[27] = test system: Jurkat; experiment: Cell cycle arrest in human Jurkat cells assessed as accumulation at sub-G1 phase at 30 nM after 48 hrs by propidium iodide staining-based flow cytometric analysis (reference value: 12.2%); type: functional
[28] = test system: Jurkat/A4; experiment: Induction of apoptosis in human Jurkat/A4 cells assessed as condensed and fragmented nuclei at 300 nM after 48 hrs by May-Grunwald-Giemsa staining-based microscopic analysis; type: functional, cell-based
How it was run: (§4)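 Jurkat or Jurkat/A4 suspension cultures in RPMI-1640 with 10% FCS at 37 °C, 5% CO2 were treated for 48 h alongside untreated controls. Cells were cytospun, stained May–Grünwald–Giemsa and examined by light microscopy with a 100× objective for nuclear and mitotic abnormalities.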

[29] = test system: Jurkat/A4; experiment: Induction of apoptosis in human Jurkat/A4 cells assessed as small cell fragments with unequally segregated chromosomes enclosed by cell membrane at 300 nM after 48 hrs by May-Grunwald-Giemsa staining-based microscopic analysis; type: functional; how it was run: as §4
[30] = test system: Jurkat/A4; experiment: Induction of apoptosis in human Jurkat/A4 cells assessed as micronuclei formation at 300 nM after 48 hrs by May-Grunwald-Giemsa staining-based microscopic analysis; type: functional, cell-based; how it was run: as §4
[31] = test system: Jurkat; experiment: Induction of apoptosis in human Jurkat cells assessed as condensed and fragmented nuclei at 15 nM after 48 hrs by May-Grunwald-Giemsa staining-based microscopic analysis; type: functional, cell-based; how it was run: as §4
[32] = test system: Jurkat; experiment: Induction of apoptosis in human Jurkat cells assessed as small cell fragments with unequally segregated chromosomes enclosed by cell membrane at 15 nM after 48 hrs by May-Grunwald-Giemsa staining-based microscopic analysis; type: functional; how it was run: as §4
[33] = test system: Jurkat; experiment: Induction of apoptosis in human Jurkat cells assessed as micronuclei formation at 15 nM after 48 hrs by May-Grunwald-Giemsa staining-based microscopic analysis; type: functional, cell-based; how it was run: as §4
[34] = Cell cycle arrest in human Jurkat/A4 cells assessed as decrease in accumulation at G0/G1 phase at 300 nM after 24 hrs by propidium iodide staining-based flow cytometric analysis; type: functional
[35] = Cell cycle arrest in human Jurkat/A4 cells assessed as increase in accumulation at G2/M phase at 300 nM after 24 hrs by propidium iodide staining-based flow cytometric analysis; type: functional
[36] = test system: Jurkat; experiment: Cell cycle arrest in human Jurkat cells assessed as decrease in accumulation at G0/G1 phase at 30 nM after 24 hrs by propidium iodide staining-based flow cytometric analysis; type: functional
[37] = test system: Jurkat; experiment: Cell cycle arrest in human Jurkat cells assessed as increase in accumulation at G2/M phase at 30 nM after 24 hrs by propidium iodide staining-based flow cytometric analysis; type: functional
[38] = test system: Jurkat/A4; experiment: Cytotoxicity against human Jurkat/A4 cells assessed as cell death treated for 2 hrs followed by cultivation in drug-free medium for 7 days; type: functional, cell-based
How it was run: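 Jurkat/A4 cells in RPMI-1640 with 10% fetal calf serum are exposed for two hours, then cultured seven days in drug-free medium and scored for delayed cell death.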

In the case of `COc1ccc(-n2nncc2-c2cc(OC)c(OC)c(OC)c2)cc1`, the IC50 [1] is reported as greater than 1000 nM, the EC [2] is reported as greater than 4 µM and the EC [3] is reported as 4 µM. It also gave an EC [4] of 1 µM.
With `COc1ccc(-c2cnnn2-c2cc(OC)c(OC)c(OC)c2)cc1` the Activity [5] was less than 20%, the EC50 [6] was 30 nM and the EC [2] was 1 µM. It also gave an EC [3] of 0.2 µM, an EC [4] of 0.02 µM and an IC50 [7] of 20 nM. The IC50 [8] was 20 nM, the IC50 [9] was 20 nM and the IC50 [10] was 20 nM. For the same compound, the Activity [11] was 2.5%, the Activity [12] was 61.4% and the Activity [13] was 1.6%. The Activity [14] was 1.8%, the Activity [15] was 32.1% and the Activity [16] was 19.6%. The Activity [17] was “tde”, the Activity [18] was “inactive” and the Activity [19] was “inactive”. For the same compound, the Activity [20] was “inactive”, the Activity [21] was “Active” and the Activity [22] was “inactive”. The Activity [23] was “inactive”, the Activity [24] was “Active” and the Activity [25] was “Active”. For the same compound, the Activity [26] was 26.2%, the Activity [27] was 43.4% and the Activity [28] was “Active”. For the same compound, the Activity [29] was “Active”, the Activity [30] was “Active” and the Activity [31] was “Active”. For the same compound, the Activity [32] was “Active”, the Activity [33] was “Active” and the Activity [34] was “Active”. For the same compound, the Activity [35] was “Active”, the Activity [36] was “Active” and the Activity [37] was “Active”. The Activity [38] was “Active”.
